The results in this text go back to ChEMBL document CHEMBL4316592, “Synthesis of new derivatives of boehmeriasin A and their biological evaluation in liver cancer” (Eur J Med Chem, 2019).

Active and inactive are the calls of the source. The calls are words filed in the database; no cut-off is given here.

By IC50 is commonly meant the concentration needed to halve the response being measured.

In assay [1] the test system is Huh-7. Description: Down-regulation of CDK2 protein expression in human HuH7 cells at 1 uM after 24 to 72 hrs by Western blot analysis. Type of assay: functional, cell-based. For orientation: A western blot detects proteins with antibodies after separation by electrophoresis.
Assay [2] deals with Mahlavu. Description: Cell cycle arrest in human Mahlavu cells assessed as accumulation of cells at G2/M phase at 1 uM after 48 hrs by propidium iodide staining-based flow cytometric analysis (reference value: 22.3%). Type of assay: functional. (In general: In flow cytometry, cells or beads pass a laser one at a time.)
Assay [3] has as its system Huh-7. Description: Induction of apoptosis in human HuH7 cells assessed as increase in cytochrome C levels at 1 uM by Hoechst staining-based assay. Type of assay: functional, cell-based.
Assay [4] relates to Huh-7. Description: Induction of apoptosis in human HuH7 cells assessed as late apoptotic cells at 1 uM after 48 hrs by Annexin V-FITC/propidium iodide staining-based flow cytometric analysis (reference value: 2.53%). Type of assay: functional.
The test system of assay [5] is Mahlavu. Description: Induction of apoptosis in human Mahlavu cells assessed as viable cells at 1 uM after 24 hrs by Annexin V-FITC/propidium iodide staining-based flow cytometric analysis (reference value: 98.51%). Type of assay: functional. The note with it: read-out: Activity.
Assay [6] relates to Huh-7. The experiment in a line: Induction of apoptosis in human HuH7 cells assessed as necrotic cells at 1 uM after 48 hrs by Annexin V-FITC/propidium iodide staining-based flow cytometric analysis (reference value: 0.02%). Type of assay: functional.
Assay [7] concerns Huh-7. The experiment in a line: Cell cycle arrest in human HuH7 cells assessed as accumulation of cells at subG1 phase at 1 uM after 48 hrs by propidium iodide staining-based flow cytometric analysis (reference value: 3.2%). Type of assay: functional.
Assay [8] has as its system Mahlavu. The experiment in a line: Induction of apoptosis in human Mahlavu cells assessed as viable cells at 1 uM after 48 hrs by Annexin V-FITC/propidium iodide staining-based flow cytometric analysis (reference value: 98.48%). Type of assay: functional. The following applies: read-out: Activity.
In assay [9] the test system is Huh-7. The experiment in a line: Cell cycle arrest in human HuH7 cells assessed as accumulation of cells at S phase at 1 uM after 72 hrs by propidium iodide staining-based flow cytometric analysis (reference value: 15.5%). Type of assay: functional.
Assay [10] has as its system Mahlavu. The experiment in a line: Down-regulation of cyclin-B1 protein expression in human Mahlavu cells at 1 uM after 24 to 72 hrs by Western blot analysis. Type of assay: functional, cell-based.
The subject of assay [11] is Mahlavu. Description: Induction of apoptosis in human Mahlavu cells assessed as necrotic cells at 1 uM after 48 hrs by Annexin V-FITC/propidium iodide staining-based flow cytometric analysis (reference value: 0.07%). Type of assay: functional.
In assay [12] the test system is Mahlavu. The experiment in a line: Cytotoxicity against human Mahlavu cells after 24 hrs by RTCA analysis. Type of assay: functional, cell-based. The gist of the method:
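xCELLigence impedance real-time growth assay. Huh7 (2000) or Mahlavu (1000) cells plated, treated after 24 h at log phase with a 2-fold dilution series (4 steps) from a top concentration of 1. Cell index recorded every 10 min for 24 h, then every 30 min. Growth inhibition normalized to DMSO; IC50 taken at 24, 48, 72 h.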

In assay [13] the test system is Mahlavu. Description: Induction of apoptosis in human Mahlavu cells assessed as late apoptotic cells at 1 uM after 72 hrs by Annexin V-FITC/propidium iodide staining-based flow cytometric analysis (reference value: 3.48%). Type of assay: functional.
For assay [14], the system named is Hep 3B2. The experiment in a line: Cytotoxicity against human Hep3B cells after 72 hrs by SRB assay. The following applies: Homo sapiens, Hep3B, 72 h; read-out: IC50. Type of assay: functional, cell-based. In a few lines: (§1)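 SRB assay. Cells plated per well (HCT116 3000; Huh7, Hep3B, HepG2, MCF-7 2000; Mahlavu, FOCUS, SNU475 1000) and grown 24 h. Compounds came from 20 mM DMSO stocks and were tested in triplicate, 40 to 2,5 (or 2,5 to 0,03) per printed range, for 72 h. Cells fixed in 10% TCA, stained with 0.4% SRB, dye dissolved in 10 mM Tris, A515 read. IC50 derived after DMSO normalization.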
(In general: The SRB assay estimates cell density from bound dye.)

The target of assay [15] is T1, Mitogen-activated protein kinase kinase kinase 5 (Homo sapiens) (UniProt Q99683).
T1 sequence (whole entry): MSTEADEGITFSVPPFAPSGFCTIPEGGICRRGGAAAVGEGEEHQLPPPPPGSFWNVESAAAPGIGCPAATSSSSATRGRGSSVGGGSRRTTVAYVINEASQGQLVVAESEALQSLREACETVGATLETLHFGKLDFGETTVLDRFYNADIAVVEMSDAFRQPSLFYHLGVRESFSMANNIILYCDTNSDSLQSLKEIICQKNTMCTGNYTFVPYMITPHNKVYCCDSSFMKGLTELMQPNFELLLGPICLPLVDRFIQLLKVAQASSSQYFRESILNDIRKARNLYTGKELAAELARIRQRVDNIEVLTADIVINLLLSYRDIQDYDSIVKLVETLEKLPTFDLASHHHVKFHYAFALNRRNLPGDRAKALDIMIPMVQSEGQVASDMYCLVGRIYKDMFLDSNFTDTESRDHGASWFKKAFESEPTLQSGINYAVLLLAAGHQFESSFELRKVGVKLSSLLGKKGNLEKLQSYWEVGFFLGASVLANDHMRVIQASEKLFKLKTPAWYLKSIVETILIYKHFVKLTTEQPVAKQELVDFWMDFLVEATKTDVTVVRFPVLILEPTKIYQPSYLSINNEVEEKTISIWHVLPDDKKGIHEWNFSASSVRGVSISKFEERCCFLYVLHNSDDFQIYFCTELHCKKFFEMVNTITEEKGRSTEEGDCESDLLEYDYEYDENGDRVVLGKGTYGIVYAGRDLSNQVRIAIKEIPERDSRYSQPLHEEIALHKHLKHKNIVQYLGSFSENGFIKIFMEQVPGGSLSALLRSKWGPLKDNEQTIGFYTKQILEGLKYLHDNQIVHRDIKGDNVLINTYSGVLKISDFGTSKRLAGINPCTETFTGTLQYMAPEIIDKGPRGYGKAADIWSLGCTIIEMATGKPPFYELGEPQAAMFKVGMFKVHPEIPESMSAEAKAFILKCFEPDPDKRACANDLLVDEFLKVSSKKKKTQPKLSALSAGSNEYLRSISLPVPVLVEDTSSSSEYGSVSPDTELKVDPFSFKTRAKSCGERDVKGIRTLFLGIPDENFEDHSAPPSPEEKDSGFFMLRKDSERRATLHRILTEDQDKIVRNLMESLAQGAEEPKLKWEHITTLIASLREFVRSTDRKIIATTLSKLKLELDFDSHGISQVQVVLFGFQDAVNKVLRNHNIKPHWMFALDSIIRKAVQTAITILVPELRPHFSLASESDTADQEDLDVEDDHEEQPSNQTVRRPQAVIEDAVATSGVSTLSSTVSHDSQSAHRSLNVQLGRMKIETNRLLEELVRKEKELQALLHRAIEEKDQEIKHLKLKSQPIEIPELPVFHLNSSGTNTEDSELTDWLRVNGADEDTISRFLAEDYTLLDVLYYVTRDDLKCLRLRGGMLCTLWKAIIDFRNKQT
The experiment in a line: Inhibition of ASK1 Ser-966 phosphorylation in human Mahlavu cells at 1 uM after 24 to 72 hrs by Western blot analysis. Type of assay: cell-based.

Assay [16] deals with HepG2. The experiment in a line: Cytotoxicity against human HepG2 cells after 72 hrs by SRB assay. The note with it: Homo sapiens, HepG2, 72 h; read-out: IC50. Type of assay: functional, cell-based. In a few lines: as §1
Assay [17] concerns Mahlavu. Description: Cell cycle arrest in human Mahlavu cells assessed as accumulation of cells at G2/M phase at 1 uM after 24 hrs by propidium iodide staining-based flow cytometric analysis (reference value: 24.7%). Type of assay: functional.
Assay [18] has as its system Huh-7. The experiment in a line: Cell cycle arrest in human HuH7 cells assessed as accumulation of cells at S phase at 1 uM after 24 hrs by propidium iodide staining-based flow cytometric analysis (reference value: 14.2%). Type of assay: functional.

Regarding `COc1ccc2c3c(c4cc(OC)c(OC)cc4c2c1)CN1CCCC[C@@H]1C3`, the result in assay [1], in assay [3] and in assay [10] was Active. The Activity is 16.6% in assay [2]; 5.96% in [4]; 0.07% in [6]; 7.5% in assay [7]; 8.7% in [9]; 1.16% in [11]. In addition, the Activity in assay [13] is listed as 12.74%; in [17], 23.7%; in assay [18], 15.9%. For the same compound, the viability at 1 µM in assay [5] worked out at 94.2%; in [8] it was 91.8%. In addition, the results for the IC50 in assay [12], in assay [14] and in [16] were 200 nM, 16 nM and 60 nM, respectively. For the same compound, the inhibition entry in [15] is “Active”.

`COc1ccc2c3c(c4cc(OC)c(OC)cc4c2c1)CN1CCCCC1C3O` (racemic): the outcome in assay [1], in assay [3] and in assay [10] was Active. Further, the Activity in assay [2] was 32.9%; in [4], 5.52%; in assay [6] it was 0.16%; in assay [7] it was 25.4%; in assay [9], 7.7%; in [11], 0.07%. The Activity in assay [13] was found to be 35.08%; in assay [17] it was 32.4%; in assay [18], 13.2%. Also, the values for the viability at 1 µM in assay [5] and in [8] were 98.3% and 99%, respectively. Moreover, the IC50 in assay [12] was found to be 10 nM; in assay [14] it was 17 nM; in assay [16] it was 2700 nM. Also, the inhibition entry in assay [15] is “Active”.
